Laboratory results published in ChEMBL document CHEMBL1154491, “Synthesis, structure, antimicrobial and antioxidant investigations of dicoumarol and related compounds” (Eur J Med Chem, 2008).
In brackets after ≈: the same amount, converted by molar mass. Activity calls are given as the source filed them. The calls are words filed in the database; no cut-off is given here.

Assays:
[1] = Antioxidant activity assessed as ABTS radical scavenging activity by TEAC method; format: functional
Method in brief: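 The ABTS radical cation was diluted in PBS, pH 7.4, to an absorbance of 0.70 ± 0.02 at 734 nm at 37 °C. Graded dilutions of compound were added, and absorbance was read at 5, 10, 15 and 20 min after addition.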

[2] = tested on: Staphylococcus epidermidis; assay: Antimicrobial activity against 1.6X10'-3 cfu/ml Staphylococcus epidermidis ATCC 12228 after 1 to 4 days; format: functional
Method in brief: (§1)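 Compounds were dissolved in acetone (10 mg/mL stock) and diluted with culture medium into serial dilutions. Tests used Mueller-Hinton broth with 1% Tween 20, incubated aerobically at 36 ± 1 °C for 1–4 days alongside duplicate blanks. Growth was scored by turbidimetry or by plating on agar, and MIC was recorded.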

Staphylococcus aureus = assay: Antimicrobial activity against 1.5X10'-3 cfu/ml Staphylococcus aureus ATCC 6538 after 1 to 4 days; format: functional; method in brief: as §1
Cutibacterium acnes = assay: Antimicrobial activity against 1X10'-3 cfu/ml Propionibacterium acnes ATCC 11827 after 1 to 4 days; format: functional
Method in brief: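 Compounds were taken from an acetone stock (10 mg/mL), diluted in culture medium and set up as serial dilutions with duplicate blanks. After 1–4 days of incubation, bacterial growth was estimated by turbidimetry or agar plating to give the MIC.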

Mus musculus = assay: Acute toxicity in mouse at 2 g/kg; settings: in vivo

Row | SMILES | Activity [1] | MIC [2] [µg/mL] | MIC (Staphylococcus aureus) [µg/mL] | MIC (Cutibacterium acnes) [µg/mL] | Activity (Mus musculus)
1 | O=c1c(C(c2ccc([N+](=O)[O-])cc2)c2c(O)oc3ccccc3c2=O)c(O)oc2ccccc12 | Active | 1.3 (≈ 2.84 µM) | 3.7 (≈ 8.09 µM) | 0.5 (≈ 1.09 µM) | Non-toxic
2 | O=c1c(C(c2ccccc2)c2c(O)oc3ccccc3c2=O)c(O)oc2ccccc12 | Active | – | – | – | –
3 | O=c1oc2ccccc2c(O)c1C(c1cccc(O)c1O)c1c(O)c2ccccc2oc1=O | Active | 1.9 (≈ 4.28 µM) | 6.5 (≈ 14.6 µM) | 0.5 (≈ 1.13 µM) | Non-toxic
4 | Cc1ccc(C(c2c(O)c3ccccc3oc2=O)c2c(O)c3ccccc3oc2=O)cc1 | Active | – | – | – | Non-toxic
5 | COc1ccc(C(c2c(O)c3ccccc3oc2=O)c2c(O)c3ccccc3oc2=O)cc1 | Active | – | – | – | Non-toxic
6 | O=c1c(C(c2ccc(C(c3c(O)oc4ccccc4c3=O)c3c(O)oc4ccccc4c3=O)cc2)c2c(O)oc3ccccc3c2=O)c(O)oc2ccccc12 | Active | – | – | – | Non-toxic
7 | O=c1oc2ccccc2c(O)c1C(c1cc([N+](=O)[O-])ccc1O)c1c(O)c2ccccc2oc1=O | Active | – | – | – | –
8 | COc1cc(C(c2c(O)oc3ccccc3c2=O)c2c(O)oc3ccccc3c2=O)cc(OC)c1OC | Active | – | – | – | –
